Experimental data published in paper PMC7511286 (European Journal of Drug Metabolism and Pharmacokinetics, 2020).
“Also recorded” adds a separate entry of the source.

Columns and labels:
[1] = SAD study: single ascending oral dose pharmacokinetics; assay type: in vivo, human; settings: for CL/F: geometric mean (geometric %CV)
Method in brief: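 Healthy males (n = 6 per group) took oral tablets either fasted (10 h overnight fast, continued 4 h) or 30 min after starting a standardized breakfast. Periods were separated by at least 14 days of washout. Plasma was sampled pre-dose to 168 h; urine was collected 24 h pre-dose and 24 h post-dose. LC-MS/MS used ESI−, LLOQ 0.1 μg/ml. CL/F = dose/AUC0–∞; Vz/F = CL/F/λz; values are geometric means.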

[2] = MAD study: safety and tolerability; assay type: in vivo, human
Method in brief: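 Healthy males aged 18–55 took oral tablets. Treatment-emergent AEs were recorded by clinical evaluation. Vital signs (blood pressure, pulse), 12-lead and Holter ECG, physical examination, and urine and plasma laboratory tests were also assessed. AEs of special interest were hematuria and retroperitoneal colicky pain with suspected or confirmed nephrolithiasis. Subjects were hospitalized around dosing.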

[3] = single oral 10 mg, fed vs fasted

In the case of `COc1cccc(-c2ccc(NC(=O)C3=C(C(=O)O)CCC3)c(F)c2)c1` [IMU-838, vidofludimus calcium], the “accumulation ratio regarding exposure expected following multiple daily dosing” value ([1]; based on single-dose pharmacokinetics) is reported as roughly 2, the “urine samples with concentration below the LLOQ” value ([1]; single oral 10 mg) is reported as “all samples” and the “effect of food on pharmacokinetics” value ([1]; single oral 10 mg, fasted vs fed) is reported as “Food did not impact the pharmacokinetics; also recorded: no detrimental effect of food intake”. The CL/F ([1]; single oral 10 mg, fasted, n = 6) was 4.064 (15.9) ml/min, the “blood exposure higher after fed administration compared with fasted” value [1, 3] was “about 32%” and the “geometric mean Cmax higher after fed compared with fasted” value [1, 3] was “about 23%”. For the same molecule, the CL/F ([1]; single oral 10 mg, fed, n = 6) was 3.090 (25.5) ml/min, the “urine samples with concentration below the LLOQ” value ([1]; single oral 20 mg) was “four of six samples” and the CL/F ([1]; single oral 20 mg, fasted, n = 6) was 4.218 (17.2) ml/min. For the same molecule, the CL/F ([1]; single oral 30 mg, fasted, n = 6) was 3.633 (29.3) ml/min, the CL/F ([1]; single oral 40 mg, fasted, n = 5) was 3.480 (21) ml/min and the “dose dependence of plasma pharmacokinetics” value ([1]; single oral 10 to 40 mg, fasted) was “dose-linear”. For the same molecule, the “fraction of administered dose excreted in urine during single 24 h period” value ([1]; single oral 30 and 40 mg) was “more than 1%”, the “TEAE Abdominal pain upper: number of events” value ([2]; 25 mg (initiation dose), n = 8) was 1 and the “TEAE Abdominal pain upper: subjects having the event” value ([2]; 25 mg (initiation dose), n = 8) was 1 (12.5) N (%). For the same molecule, the “TEAE Atrioventricular block first degree: number of events” value ([2]; 25 mg (initiation dose), n = 8) was 1, the “TEAE Atrioventricular block first degree: subjects having the event” value ([2]; 25 mg (initiation dose), n = 8) was 1 (12.5) N (%) and the “TEAE Diarrhea: subjects having the event” value ([2]; 25 mg (initiation dose), n = 8) was 1 (12.5) N (%). For the same molecule, the “TEAE Nasopharyngitis: subjects having the event” value ([2]; 25 mg (initiation dose), n = 8) was 1 (12.5) N (%), the “TEAEs Cardiac disorders Total: number of events” value ([2]; 25 mg (initiation dose), n = 8) was 1 and the “TEAEs Cardiac disorders Total: subjects having the event” value ([2]; 25 mg (initiation dose), n = 8) was 1 (12.5) N (%). For the same molecule, the “TEAEs Gastrointestinal disorders Total: number of events” value ([2]; 25 mg (initiation dose), n = 8) was 2, the “TEAEs Gastrointestinal disorders Total: subjects having the event” value ([2]; 25 mg (initiation dose), n = 8) was 1 (12.5) N (%) and the “TEAEs Infections and infestations Total: number of events” value ([2]; 25 mg (initiation dose), n = 8) was 1. For the same molecule, the “TEAEs Infections and infestations Total: subjects having the event” value ([2]; 25 mg (initiation dose), n = 8) was 1 (12.5) N (%), the “TEAEs Total: number of events” value ([2]; 25 mg (initiation dose), n = 8) was 4 and the “TEAEs Total: subjects having the event” value ([2]; 25 mg (initiation dose), n = 8) was 3 (37.5) N (%). The “number of drug-related TEAEs” value ([2]; 30 mg once daily) was 18, the “TEAE Abdominal pain: number of events” value ([2]; 30 mg, n = 12) was 1 and the “TEAE Abdominal pain: subjects having the event” value ([2]; 30 mg, n = 12) was 1 (8.3) N (%). The “TEAE Feces soft: number of events” value ([2]; 30 mg, n = 12) was 2, the “TEAE Feces soft: subjects having the event” value ([2]; 30 mg, n = 12) was 2 (16.7) N (%) and the “TEAE Flatulence: subjects having the event” value ([2]; 30 mg, n = 12) was 6 (50.0) N (%). For the same molecule, the “TEAE Gamma–glutamyl transferase increased: number of events” value ([2]; 30 mg, n = 12) was 2, the “TEAE Gamma–glutamyl transferase increased: subjects having the event” value ([2]; 30 mg, n = 12) was 1 (8.3) N (%) and the “TEAE Headache: subjects having the event” value ([2]; 30 mg, n = 12) was 1 (8.3) N (%). The “TEAE Lipase increased: number of events” value ([2]; 30 mg, n = 12) was 1, the “TEAE Lipase increased: subjects having the event” value ([2]; 30 mg, n = 12) was 1 (8.3) N (%) and the “TEAE Musculoskeletal discomfort: number of events” value ([2]; 30 mg, n = 12) was 1. For the same molecule, the “TEAE Musculoskeletal discomfort: subjects having the event” value ([2]; 30 mg, n = 12) was 1 (8.3) N (%), the “TEAE Nausea: subjects having the event” value ([2]; 30 mg, n = 12) was 1 (8.3) N (%) and the “TEAEs Gastrointestinal disorders Total: number of events” value ([2]; 30 mg, n = 12) was 14. For the same molecule, the “TEAEs Gastrointestinal disorders Total: subjects having the event” value ([2]; 30 mg, n = 12) was 7 (58.3) N (%), the “TEAEs Investigations Total: number of events” value ([2]; 30 mg, n = 12) was 3 and the “TEAEs Investigations Total: subjects having the event” value ([2]; 30 mg, n = 12) was 2 (16.7) N (%). For the same molecule, the “TEAEs Musculoskeletal and connective tissue disorders Total: number of events” value ([2]; 30 mg, n = 12) was 1, the “TEAEs Musculoskeletal and connective tissue disorders Total: subjects having the event” value ([2]; 30 mg, n = 12) was 1 (8.3) N (%) and the “TEAEs Nervous system disorders Total: number of events” value ([2]; 30 mg, n = 12) was 1. The “TEAEs Nervous system disorders Total: subjects having the event” value ([2]; 30 mg, n = 12) was 1 (8.3) N (%), the “TEAEs Renal and urinary disorders Total: number of events” value ([2]; 30 mg, n = 12) was 1 and the “TEAEs Renal and urinary disorders Total: subjects having the event” value ([2]; 30 mg, n = 12) was 1 (8.3) N (%). The “TEAEs Total: number of events” value ([2]; 30 mg, n = 12) was 20, the “TEAEs Total: subjects having the event” value ([2]; 30 mg, n = 12) was 9 (75.0) N (%) and the “TEAE Hemoglobinuria: subjects having the event” value ([2]; 30 mg, n = 12, based solely on a positive dip stick test) was 1 (8.3) N (%). For the same molecule, the “number of drug-related TEAEs” value ([2]; 40 mg once daily) was 8, the “TEAE Arthropod bite: number of events” value ([2]; 40 mg, n = 12) was 1 and the “TEAE Arthropod bite: subjects having the event” value ([2]; 40 mg, n = 12) was 1 (8.3) N (%). The “TEAE Blood creatinine kinase increased: number of events” value ([2]; 40 mg, n = 12) was 1, the “TEAE Blood creatinine kinase increased: subjects having the event” value ([2]; 40 mg, n = 12) was 1 (8.3) N (%) and the “TEAE Fatigue: subjects having the event” value ([2]; 40 mg, n = 12) was 3 (25.0) N (%). The “TEAE Flatulence: subjects having the event” value ([2]; 40 mg, n = 12) was 1 (8.3) N (%), the “TEAE Headache: subjects having the event” value ([2]; 40 mg, n = 12) was 1 (8.3) N (%) and the “TEAE Listless: subjects having the event” value ([2]; 40 mg, n = 12) was 1 (8.3) N (%). The “TEAE Sneezing: subjects having the event” value ([2]; 40 mg, n = 12) was 1 (8.3) N (%) and the “TEAEs Gastrointestinal disorders Total: number of events” value ([2]; 40 mg, n = 12) was 1.
